MT1-MMP act inh: blockers of MT1-MMP proenzyme processing, primary screen, HT1080 RFP-PRO-GFP cells, GFP/RFP fluorescence; GFP/RFP ratio change, % at 20 µM; Matrix metalloproteinase-14 (Homo sapiens), P50281; actives 0.061% (n = 360,000); GFP/RFP ratio fluorescence, overnight; percent of plate control window, DMSO zero;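 active = GFP/RFP ratio change of at least 30% with cell ATP level not reduced by more than half and red fluorescence within 50% of control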
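system = RFP-PRO-GFP reporter HT1080 cells | dosing = 20 µM single dose, 1% DMSO | timing = overnight cell settling, then overnight compound exposure, 37 °C, 5% CO2 | read-out basis = GFP/RFP fluorescence ratio | controls = DMSO and RFP-L50D-GFP cell wells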
eIF4H FP inh: human eIF4H binding inhibitors, primary screen, translation initiation inhibitor project, biochemical, uHTS, fluorescence polarization | AID 2012, 2009 | actives 0.94% (n = 290,000) | eIF4H fluorescence polarization binding assay | inhibition, % at 35 µM;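 note: calls also rest on retests at 20 µM and on dose response follow-up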
SKN-1 block: suppressors of acrylamide-induced Pgst-4::GFP reporter in worms, primary screen, SKN-1 inhibitor project, whole organism, uHTS, GFP/RFP fluorescence ratio, strain VP596. inhibition, % at 21.8 µM. AID 624304, 2012. C. elegans VP596 Pgst-4::GFP/RFP ratio, 24 h. actives 0.49% (n = 360,000);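 active = interference check ratio from 0.5 to 1.5 plus GFP to RFP signal ratio inhibition reaching or exceeding a fixed threshold, cut at about 30% in these data, passing the limit was not always enough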
MLLE-PAM2 inh: inhibitors of PABP1 MLLE–PAM2 peptide binding, primary screen, biochemical, fluorescence polarization, FITC-PAM2, GST-MLLE. Polyadenylate-binding protein 1 (Homo sapiens), P11940. inhibition, % at 20 µM. actives 0.36% (n = 360,000). AID 588489, 2011; in the data active = inhibition above about 35%, passing the limit was not always enough;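 note: plate controls were DMSO wells with GST-MLLE for no effect and wells lacking GST-MLLE protein for full effect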
Target sequence (P11940 whole entry, looked up): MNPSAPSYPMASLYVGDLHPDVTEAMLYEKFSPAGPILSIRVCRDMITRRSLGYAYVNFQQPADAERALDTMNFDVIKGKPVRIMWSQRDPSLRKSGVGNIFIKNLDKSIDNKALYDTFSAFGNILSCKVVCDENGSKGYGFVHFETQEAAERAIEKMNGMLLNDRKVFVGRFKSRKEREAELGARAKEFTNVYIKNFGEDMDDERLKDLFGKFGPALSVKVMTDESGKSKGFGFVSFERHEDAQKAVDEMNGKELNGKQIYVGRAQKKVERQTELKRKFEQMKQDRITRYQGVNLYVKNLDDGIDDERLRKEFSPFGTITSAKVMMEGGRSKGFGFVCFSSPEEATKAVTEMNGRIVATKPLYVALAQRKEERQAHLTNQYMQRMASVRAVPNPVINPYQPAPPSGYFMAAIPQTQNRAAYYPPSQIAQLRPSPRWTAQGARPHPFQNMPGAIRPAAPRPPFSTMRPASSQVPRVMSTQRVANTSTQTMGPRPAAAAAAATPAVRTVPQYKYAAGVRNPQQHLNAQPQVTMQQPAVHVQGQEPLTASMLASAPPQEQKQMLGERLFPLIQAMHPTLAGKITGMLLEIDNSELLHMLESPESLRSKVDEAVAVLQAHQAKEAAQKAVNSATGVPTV
PABP polyA inh: PABP poly(A) RNA binding inhibitors, primary screen, biochemical, fluorescence polarization, uHTS | actives 1% (n = 290,000) | AID 2014, 2009 | inhibition, % at 35 µM | Polyadenylate-binding protein 1 (Homo sapiens), P11940;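 note: calls also rest on retests at 20 µM and on dose response follow-up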
An asterisk follows results filed as active; u = inconclusive; x = no result shown; + = active, no number. Sampled rows, rich in hits. Any-hit rate of the full collection: about 1.7%. Unless noted, the rule behind the calls is not given here.

SMILES	MT1-MMP act inh	eIF4H FP inh	SKN-1 block	MLLE-PAM2 inh	PABP polyA inh
O=C(COC(=O)c1c2c(nc3ccccc13)CCCCC2)NCc1ccc2c(c1)OCO2	5	-7	-1	-18	2
CN1CCc2c(sc3nc(SCC(N)=O)n(-c4ccccc4)c(=O)c23)C1	-4	122*	12	-41	103*
Oc1ccc(-c2cnc3ccccc3n2)cc1	x	x	-7	-8	x
CC(c1nc2ccccc2c(=O)[nH]1)N(C)c1ccc2ccccc2c1 (stereo not given)	-24	17	-11	42*	35
C(=C\c1ccccn1)/c1ccccn1	0	12	16	13	6
CCc1nc2ccc(C(=O)N3CCCC(C(N)=O)C3)cn2c1N(C)Cc1ccc(OC)cc1 (stereo not given)	-1	x	-7	-16	x
O=C(CSc1ccccc1F)NC(=O)NCc1ccco1	-2	77*	-2	-2	14*
Cc1ccc(CNC(=O)c2ccc(Br)o2)cc1	6	16	9	-6	6
CN(Cc1ccon1)C(=O)CC1C(=O)NCCN1Cc1ccc(Cl)c(F)c1 (stereo not given)	-3	-9	6	6	-8
CC1=NN(c2ccccc2)C(=O)/C1=C\C=C1/N(C)c2ccccc2C1(C)C	1	u	47*	-161	2
CCN(CC)c1ccc(N/C(N)=N/c2nc(C(F)(F)F)cc(=O)[nH]2)cc1	-10	+	4	-5	79*
CC1CCc2nc(N)c(C#N)c(-c3cccn3C)c2C1 (stereo not given)	-17	97*	-15	-27	111*
O=C(NCc1ccc(Cl)cc1Cl)Nc1nc([C@@H]2O[C@H](CO)[C@@H](O)[C@H](O)[C@H]2O)cs1	-2	x	6	-1	x
O=c1c2cc(N3CCOCC3)ccc2[nH]c(=S)n1Cc1ccccn1	3	37*	4	-28	52*
COc1ccc(/C(O)=C2/C(=O)C(=O)N(CC3CCCO3)C2c2ccc(O)c(OC)c2)cc1 (stereo not given)	3	+	-13	17	76*
Cc1cc(NC(=O)CSc2nc3ccccc3c(=O)n2Cc2ccc(F)cc2)no1	-4	7	32*	-62	-3
Cc1cccc(OCC(=O)Nc2nnc(-c3ccco3)s2)c1	4	33	6	10	19
Cc1occc1C(=O)NCc1ccco1	3	58*	4	-4	3.9*
CNc1nc(Cl)c(SC)c(NCc2ccc(F)cc2)n1	-6	6	6	18	1
CC1(C(=O)NCCc2ccccc2)Cc2c(-c3cccc(C(F)(F)F)c3)ccnc2O1 (stereo not given)	-10	x	-16	5	x
CCc1ccc(NC(=O)CN2CCCN(S(=O)(=O)c3ccc(F)cc3)CC2)cc1	-2	0	17	5	1
Cc1cc2cc(C(c3nnnn3Cc3ccco3)N3CCCCC3)c(=O)[nH]c2cc1C (stereo not given)	-31	57*	11	-21	54*
O=C(CC1S/C(=N/N=C/c2cccs2)NC1=O)Nc1ccc(Cl)cc1 (stereo not given)	-2	4	3	-6	-6
Oc1ccc(C2Nc3cccc4cccc(c34)N2)c(O)c1	18	89*	9	7	41*
CC(C)CC1Nc2ccc(C(=O)NCCCN3CCCCC3C)cc2NC1=O (stereo not given)	-3	x	14	1	x
SMILES	MT1-MMP act inh	eIF4H FP inh	SKN-1 block	MLLE-PAM2 inh	PABP polyA inh
COc1nccnc1NS(=O)(=O)c1ccc(NC(=S)NC(=O)/C=C/c2ccccc2)cc1	-2	1	1	45*	8
CCn1c(C)c(C2=CCN(S(=O)(=O)c3ccccc3)CC2)c2ccccc21	0	u	54*	-12	2
Cc1c(C(O)CN2CCN(Cc3ccc4c(c3)OCO4)CC2)c2ccccc2n1C (stereo not given)	-9	82*	13	-4	81*
CCn1c(=O)cc(SCC(=O)NCc2ccco2)c2ccccc21	2	7	17	2	8
Cc1ccc(N/C=C2/Sc3ccccc3NC2=O)cc1	-9	u	13	-36	+
Cc1nonc1C(=O)N/N=C/c1ccc([N+](=O)[O-])o1	-11	89*	7	0	32*
COc1ccc(S(=O)(=O)Cc2ccc(C(=O)N3CCc4ccccc4C3)o2)cc1	-5	2	-5	-7	-3
Cc1cccc(N(C)C(=O)CCS(=O)(=O)c2cc3c(cc2Cl)NC(=O)CO3)c1	2	-14	-6	39*	-3
CCN1CCN(C(=O)c2ccc3c(c2)c(C)c(C)n3Cc2ccccc2)CC1	1	-11	14	-16	-11
Cc1ccc(CNC(=O)C(=O)NCC2OCCN2S(=O)(=O)c2ccc(Cl)cc2)cc1 (stereo not given)	0	2	-5	-7	-4
CC(C)c1ccc(NC(=O)C(c2ccccc2)N2CC(=O)Nc3ccccc32)cc1 (stereo not given)	-8	-5	21	0	10
CC1(C)CC(=O)C2=C(C1)Nc1ccccc1NC2c1ccc(F)c(F)c1 (stereo not given)	-2	4	6	-3	-2
O=S1(=O)CCOC(CO)CN1Cc1ccc(Cl)c(Cl)c1 (stereo not given)	4	x	-12	-6	x
COC(=O)c1sc(C(=O)OC)c(C(=O)OC)c1C(=O)OC	-8	-5	1	-7	-5
O=C(N/N=C/C=C/c1ccco1)c1cnccn1	-4	74	-12	15	45
O=C(NC(=S)NC1CCSC1=O)c1ccccc1 (stereo not given)	-8	-6	8	26	-3
COc1ccc(NC(=O)C(c2ccc(OC)cc2)N(C)C(=O)Cc2cccs2)cc1 (stereo not given)	-12	-8	9	9	3
Cc1ccc(CNC(=O)Cc2ccc(Br)cc2)cc1	-6	-19	10	9	-3
CCOc1ccccc1NC(=O)CN1CCC(NC(=O)Nc2ccccc2)CC1	2	-5	2	6	2
Cc1cccc(N/C=C/C(=O)c2cccs2)c1C	-4	-10	44*	-31	4
CNC(=O)COC(=O)c1cc(-c2ccco2)nc2ccccc12	-1	74*	0	-5	60*
O=C(COc1ccccc1)NS(=O)(=O)c1ccc(Cl)cc1	3	-7	-1	8	7
N#CC1=C(N)n2c(s/c(=C\c3ccco3)c2=O)=C(C#N)C1c1ccco1 (stereo not given)	-39	99*	-1	-46	86*
CCc1ccc(OCC(=O)Nc2cccc3c2CCCC3)cc1	1	u	-1	4	51*
